Source: ChEMBL document CHEMBL4814002, “Synthesis, biological evaluation, and docking studies of novel pyrrolo[2,3-b]pyridine derivatives as both ectonucleotide pyrophosphatase/phosphodiesterase inhibitors and antiproliferative agents” (Eur J Med Chem, 2021)
The source made the active and inactive calls. The calls are words filed in the database; no cut-off is given here.

Assays:
[1] = target: T1, Ectonucleotide pyrophosphatase/phosphodiesterase family member 1 (Homo sapiens, UniProt P22413); assay: Inhibition of human NPP1 transfected in COS7 cells using pNP-TMP as substrate incubated for 35 mins; type: cell-based
T1 sequence (P22413 whole entry): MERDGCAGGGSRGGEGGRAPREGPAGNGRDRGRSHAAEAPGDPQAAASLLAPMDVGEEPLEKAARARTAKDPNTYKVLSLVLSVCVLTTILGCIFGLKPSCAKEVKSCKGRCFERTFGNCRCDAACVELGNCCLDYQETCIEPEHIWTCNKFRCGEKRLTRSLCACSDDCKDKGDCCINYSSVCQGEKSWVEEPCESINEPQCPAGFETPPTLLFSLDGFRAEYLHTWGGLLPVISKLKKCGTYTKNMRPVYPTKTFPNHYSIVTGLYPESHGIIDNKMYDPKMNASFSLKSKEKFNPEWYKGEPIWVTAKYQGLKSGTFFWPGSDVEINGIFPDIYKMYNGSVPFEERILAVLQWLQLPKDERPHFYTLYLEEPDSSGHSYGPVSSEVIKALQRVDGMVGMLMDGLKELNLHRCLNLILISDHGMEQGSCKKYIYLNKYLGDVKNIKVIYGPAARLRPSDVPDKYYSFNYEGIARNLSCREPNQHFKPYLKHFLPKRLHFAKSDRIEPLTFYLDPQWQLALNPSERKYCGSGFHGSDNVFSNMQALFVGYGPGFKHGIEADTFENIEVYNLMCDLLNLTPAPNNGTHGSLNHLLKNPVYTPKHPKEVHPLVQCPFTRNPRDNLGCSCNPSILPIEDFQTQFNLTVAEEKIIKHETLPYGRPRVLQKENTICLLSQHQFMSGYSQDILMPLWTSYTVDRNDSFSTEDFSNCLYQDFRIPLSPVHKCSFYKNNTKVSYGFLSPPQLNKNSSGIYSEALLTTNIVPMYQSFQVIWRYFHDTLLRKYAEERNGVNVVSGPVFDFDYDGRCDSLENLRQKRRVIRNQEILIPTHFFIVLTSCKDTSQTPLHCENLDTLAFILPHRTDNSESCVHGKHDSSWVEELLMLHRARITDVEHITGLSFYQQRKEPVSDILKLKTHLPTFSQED

HT-29 [2] = assay: Antiproliferative activity against human HT-29 cells assessed as reduction in cell growth at 10 uM incubated for 24 hrs by MTT assay relative to control; type: functional
How it was run: (§1)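 MTT assay. Cells seeded at 4 × 10^4 per well and incubated overnight. Treated 24 h; DMSO served as negative control and doxorubicin as positive control. MTT dye 0.5 mg/mL added for 2 h at 37 °C, formazan dissolved in DMSO, absorbance read at 570 nm. Single-concentration screen at 10; dose-dependent dilutions gave IC50. WI-38 fibroblasts grown in DMEM with 10% FBS and 1% penicillin/streptomycin. Triplicate means ± S.E.M.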

[3] = target: T2, Ectonucleotide pyrophosphatase/phosphodiesterase family member 3 (Homo sapiens, UniProt O14638); assay: Inhibition of human NPP3 transfected in COS7 cells using pNP-TMP as substrate incubated for 35 mins; type: cell-based
T2 sequence (O14638 whole entry): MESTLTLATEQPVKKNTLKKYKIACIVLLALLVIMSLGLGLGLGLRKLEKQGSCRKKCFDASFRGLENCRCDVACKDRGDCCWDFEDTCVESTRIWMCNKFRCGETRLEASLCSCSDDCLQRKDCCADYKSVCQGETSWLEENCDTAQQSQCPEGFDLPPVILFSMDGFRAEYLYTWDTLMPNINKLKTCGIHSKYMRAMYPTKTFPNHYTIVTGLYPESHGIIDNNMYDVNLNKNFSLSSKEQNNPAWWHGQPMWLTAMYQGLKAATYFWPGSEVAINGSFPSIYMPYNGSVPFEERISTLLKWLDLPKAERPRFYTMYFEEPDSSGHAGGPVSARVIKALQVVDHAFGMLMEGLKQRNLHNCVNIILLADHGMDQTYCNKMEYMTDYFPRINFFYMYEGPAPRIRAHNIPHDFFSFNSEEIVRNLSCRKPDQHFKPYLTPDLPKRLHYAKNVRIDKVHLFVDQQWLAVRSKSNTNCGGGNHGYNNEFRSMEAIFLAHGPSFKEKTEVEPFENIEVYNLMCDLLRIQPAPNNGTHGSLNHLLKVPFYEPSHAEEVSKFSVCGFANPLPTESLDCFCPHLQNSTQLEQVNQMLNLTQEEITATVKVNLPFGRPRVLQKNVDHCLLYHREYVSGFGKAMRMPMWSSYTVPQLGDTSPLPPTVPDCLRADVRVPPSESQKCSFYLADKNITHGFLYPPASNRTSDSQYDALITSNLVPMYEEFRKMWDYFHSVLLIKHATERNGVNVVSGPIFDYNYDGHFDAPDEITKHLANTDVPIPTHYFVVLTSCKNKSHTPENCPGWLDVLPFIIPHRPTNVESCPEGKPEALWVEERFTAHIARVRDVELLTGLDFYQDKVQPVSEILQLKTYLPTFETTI

MCF7 [4] = assay: Antiproliferative activity against human MCF7 cells assessed as reduction in cell growth at 10 uM incubated for 24 hrs by MTT assay relative to control; type: functional; how it was run: as §1
[5] = target: T3, Ectonucleotide pyrophosphatase/phosphodiesterase family member 3 (Homo sapiens) (UniProt O14638); assay: Inhibition of human NPP3 transfected in COS7 cells at 100 uM using pNP-TMP as substrate incubated for 35 mins relative to control; type: cell-based
T3 sequence (whole entry): T2 sequence (O14638 whole entry)
How it was run: (§2)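 Human NPP1 or NPP3 expressed in COS-7 cells by plasmid/Lipofectamine transfection, harvested 48-72 h later. Membrane fractions prepared by sonication and 300 g centrifugation, stored with 7.5% glycerol; protein measured by Bradford. Assay buffer: 50 mM Tris-HCl, 5 mM MgCl2, 0.1 mM ZnCl2, pH 9.5. Triplicates ± S.E.M.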

[6] = target: T4, Ectonucleotide pyrophosphatase/phosphodiesterase family member 1 (Homo sapiens) (UniProt P22413); assay: Inhibition of human NPP1 transfected in COS7 cells at 100 uM using pNP-TMP as substrate incubated for 35 mins relative to control; type: cell-based; how it was run: as §2
T4 sequence (whole entry): T1 sequence (P22413 whole entry)

WI-38 = assay: Cytotoxicity against human WI-38 cells assessed as reduction in cell growth incubated for 24 hrs by MTT assay; type: cell-based; settings: WI-38, 24 h; how it was run: as §1
HT-29 [7] = assay: Antiproliferative activity against human HT-29 cells assessed as reduction in cell growth incubated for 24 hrs by MTT assay; type: functional, cell-based; settings: HT-29, 24 h
How it was run: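 HT-29 colon cancer cells seeded per well and incubated overnight, then exposed for 24 h to serial dilutions of compound (10 mM DMSO stock diluted in medium), with doxorubicin and DMSO controls. MTT (0.5 mg/mL) added for 2 h at 37 °C, formazan dissolved in DMSO, absorbance read at 570 nm. IC50 from triplicate assays, mean ± S.E.M.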

MCF7 [8] = assay: Antiproliferative activity against human MCF7 cells assessed as reduction in cell growth at 100 uM incubated for 24 hrs by MTT assay relative to control; type: functional
[9] = target: T2, Ectonucleotide pyrophosphatase/phosphodiesterase family member 3; assay: Inhibition of NPP3 (unknown origin) transfected in COS7 cells using pNP-TMP as substrate incubated for 35 mins by spectrophotometric method; type: cell-based; how it was run: as §2
[10] = target: T3, Ectonucleotide pyrophosphatase/phosphodiesterase family member 3 (Homo sapiens); assay: Competitive inhibition of human NPP3 transfected in COS7 cells at 0.1 to 1 uM using pNP-TMP as substrate incubated for 35 mins by Lineweaver-Burk plot analysis; type: cell-based; settings: dose 0.1-1 µM
How it was run: (§3)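 Kinetics with pNP-TMP at 0.0, 1.25, 2.50, 5.0, 7.5 and 10.0 mM in Tris-HCl 50 mM, MgCl2 5 mM, ZnCl2 0.1 mM, pH 9.5. Incubated at 37 °C and read over 35 min at 5-min intervals. Enzyme from transfected COS-7 membrane fractions.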

[11] = target: T1, Ectonucleotide pyrophosphatase/phosphodiesterase family member 1; assay: Inhibition of NPP1 (unknown origin) transfected in COS7 cells using pNP-TMP as substrate incubated for 35 mins by spectrophotometric method; type: cell-based; how it was run: as §2
[12] = Toxicity in BALB/c mouse assessed as glucose level at 20 mg/kg, ip measured at 120 mins (reference value: 106 to 141 mg/dl); settings: in vivo
[13] = Toxicity in BALB/c mouse assessed as glucose level at 10 mg/kg, ip measured at 60 mins (reference value: 106 to 141 mg/dl); settings: in vivo
[14] = Toxicity in BALB/c mouse assessed as glucose level at 20 mg/kg, ip measured at 0 hrs (reference value: 106 to 141 mg/dl); type: organism-based; settings: in vivo
How it was run: (§4)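 Male BALB/c mice weighing 30-35 g, five per group. Given i.p. at 10 or 20 mg/kg in (2-hydroxypropyl)-β-cyclodextrin solution. Control group received vehicle alone. Blood glucose (mg/dL) measured at 0, 30, 60, 90 and 120 min after injection.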

[15] = Toxicity in BALB/c mouse assessed as glucose level at 10 mg/kg, ip measured at 0 hrs (reference value: 106 to 141 mg/dl); type: organism-based; settings: in vivo; how it was run: as §4
[16] = Toxicity in BALB/c mouse assessed as glucose level at 10 mg/kg, ip measured at 90 mins (reference value: 106 to 141 mg/dl); settings: in vivo
[17] = Toxicity in BALB/c mouse assessed as glucose level at 10 mg/kg, ip measured at 30 mins (reference value: 106 to 141 mg/dl); settings: in vivo
[18] = Toxicity in BALB/c mouse assessed as glucose level at 20 mg/kg, ip measured at 60 mins (reference value: 106 to 141 mg/dl); settings: in vivo
[19] = Toxicity in BALB/c mouse assessed as glucose level at 20 mg/kg, ip measured at 30 mins (reference value: 106 to 141 mg/dl); settings: in vivo
[20] = Toxicity in BALB/c mouse assessed as glucose level at 20 mg/kg, ip measured at 90 mins (reference value: 106 to 141 mg/dl); settings: in vivo
[21] = Toxicity in BALB/c mouse assessed as glucose level at 10 mg/kg, ip measured at 120 mins (reference value: 106 to 141 mg/dl); settings: in vivo
[22] = target: T4, Ectonucleotide pyrophosphatase/phosphodiesterase family member 1 (Homo sapiens); assay: Non-competitive inhibition of human NPP1 transfected in COS7 cells at 0.5 to 1.5 uM using pNP-TMP as substrate incubated for 35 mins by Lineweaver-Burk plot analysis; type: cell-based; settings: dose 0.5-1.5 µM; how it was run: as §3
MCF7 [23] = assay: Antiproliferative activity against human MCF7 cells assessed as reduction in cell growth incubated for 24 hrs by MTT assay; type: functional, cell-based; settings: MCF7, 24 h; how it was run: as §1

Row | SMILES | IC50 [1] | inhibition at 10 µM (HT-29 [2]) | IC50 [3] | inhibition at 10 µM (MCF7 [4]) | also measured
1 | O=C(NS(=O)(=O)c1ccc(Cl)cc1)n1ccc2cccnc21 | 10.4 µM | 54.4% | 0.88 µM | 33.5% | –
2 | Cc1ccc(S(=O)(=O)NC(=O)n2ccc3c(N(C)C)ccnc32)cc1 | – | 21.4% | – | 5.6% | inhibition [5]: 45.7%; inhibition [6]: 41.5%
3 | O=C(NS(=O)(=O)c1ccc2ccccc2c1)n1ccc2cccnc21 | – | 16.2% | – | 1.9% | inhibition [5]: 44.1%; inhibition [6]: 48.6%
4 | O=C(NS(=O)(=O)c1ccc2ccccc2c1)n1ccc2cc(Br)cnc21 | 178 µM | 60.1% | 25.3 µM | 28.8% | –
5 | COc1cccc2c1C(=O)c1c(O)c3c(c(O)c1C2=O)C[C@@](O)(C(=O)CO)C[C@@H]3O[C@H]1C[C@H](N)[C@H](O)[C@H](C)O1 [DOXORUBICIN] | – | 94.3% | – | 96.8% | IC50 (WI-38): 1.96 µM; IC50 (HT-29 [7]): 1.4 µM
6 | O=C(NS(=O)(=O)c1ccccc1)n1ccc2c(Cl)ccnc21 | 1.08 µM | 47.6% | 26.1 µM | 3.32% | –
7 | Oc1ccc(-c2nn(-c3cccc(NC(=S)Nc4ccccc4)c3)cc2-c2ccncc2)cc1Cl | – | – | – | – | inhibition at 100 µM (MCF7 [8]): 35.6%; IC50 [9]: 0.21 µM
8 | O=C(NS(=O)(=O)c1cccc([N+](=O)[O-])c1)n1ccc2cc(Br)cnc21 | 1.15 µM | 58.5% | 2.13 µM | 43% | –
9 | CN(C)c1ccnc2c1ccn2C(=O)NS(=O)(=O)c1ccccc1 | 2.77 µM | 17.6% | 0.55 µM | 26.9% | inhibition [10]: Active
10 | O=C(NS(=O)(=O)c1ccc2ccccc2c1)n1ccc2c(Cl)ccnc21 | 3.29 µM | 58.2% | 1.31 µM | 28.6% | –
11 | COc1ccc(-c2nn(-c3cccc(NS(=O)(=O)c4ccc(C)cc4)c3)cc2-c2ccncc2)cc1Cl | – | – | – | – | inhibition at 100 µM (MCF7 [8]): 40.3%; IC50 [11]: 0.18 µM
12 | O=C(NS(=O)(=O)c1ccccc1)n1ccc2cccnc21 | 4.5 µM | 23.6% | – | 18.9% | inhibition [5]: 37.5%
13 | O=C(NS(=O)(=O)c1ccccc1)n1ccc2cc(Br)cnc21 | 8.3 µM | 14.6% | 2.01 µM | 16.8% | –
14 | Cc1ccc(S(=O)(=O)NC(=O)n2ccc3cc(Br)cnc32)cc1 | 1.55 µM | 82.4% | 0.59 µM | 28% | Activity [12]: 121 mg/dL; Activity [13]: 122 mg/dL; Activity [14]: 114 mg/dL; IC50 (WI-38): 18.4 µM; Activity [15]: 108 mg/dL; Activity [16]: 124 mg/dL; Activity [17]: 103 mg/dL; IC50 (HT-29 [7]): 1.58 µM; Activity [18]: 114 mg/dL; Activity [19]: 113 mg/dL; Activity [20]: 128 mg/dL; Activity [21]: 121 mg/dL
15 | O=C(NS(=O)(=O)c1cccc([N+](=O)[O-])c1)n1ccc2cccnc21 | 0.8 µM | 18.9% | 1.17 µM | 70.7% | IC50 (WI-38): > 20 µM; inhibition [22]: Active; IC50 (MCF7 [23]): 4.7 µM
16 | Cc1ccc(S(=O)(=O)NC(=O)n2ccc3cccnc32)cc1 | – | 33.4% | 3.72 µM | 20.3% | inhibition [6]: 47.9%
